Measured values from ChEMBL document CHEMBL1765010, “Reversible competitive α-ketoheterocycle inhibitors of fatty acid amide hydrolase containing additional conformational constraints in the acyl side chain: orally active, long-acting analgesics” (J Med Chem, 2011).
Active and inactive are the calls of the source. No cut-off for these calls is given here.

Columns and labels:
[1] = test system: Mus musculus; experiment: Inhibition of FAAH in C57Bl/6J mouse brain assessed as increase of anandamide level at 10 to 50 mg/kg, po after up to 9 hrs; type: functional, organism-based
In short: (§1)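 Male C57Bl/6J mice (<6 months, 20–28 g) given a single oral dose as a PEG300 solution. Brains were homogenized in CHCl3:MeOH:Tris pH 8.0 containing deuterated internal standards. The organic extract was analysed by reverse-phase C18 LC–ESI triple-quadrupole MS for anandamide, PEA, OEA and 2-AG. Dose series (10, 25, 50 mg/kg) was sampled at 1 h; the 50 mg/kg time course ran to 9 h. Three mice per group in the i.p./p.o. comparison.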

[2] = test system: Mus musculus; experiment: Analgesic activity in C57BL/6 mouse chronic constriction injury model assessed as reversal of von Frey filament-induced mechanical allodynia at 50 mg/kg, po measured up to 6 hrs; type: functional, organism-based; parameters: dose 50 mg/kg
In short: (§2)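 Male C57BL/6 mice with sciatic nerve chronic constriction injury (two silk ligatures, isoflurane anesthesia), tested from 10 days post-surgery after 2 days of apparatus habituation. Single oral dose in PEG300 or vehicle. Blinded observer tested ipsilateral and contralateral paws at 1, 3, 6 and 9 h: von Frey up-down method (0.16–6.0 g filaments, 5 stimuli each) and acetone-induced cold response. n = 9–10; mean ± SEM.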

[3] = test system: Mus musculus; experiment: Inhibition of FAAH in C57Bl/6J mouse liver assessed as increase of anandamide level at 30 mg/kg, ip after 1 hr relative to control; type: functional; settings: route intraperitoneal
[4] = test system: Mus musculus; experiment: Inhibition of FAAH in po dosed C57Bl/6J mouse brain assessed as increase of N-palmitoyl ethanolamine level after 1 hr relative to control; type: functional, organism-based; settings: in the assay text read “anandamide” for “N-palmitoyl ethanolamine”; in short: as §1
[5] = test system: Mus musculus; experiment: Toxicity in C57BL/6 mouse assessed as hypomotility at 50 mg/kg, po; type: organism-based; parameters: dose 50 mg/kg, route oral; settings: in vivo
[6] = test system: Mus musculus; experiment: Inhibition of FAAH in C57Bl/6J mouse brain assessed as increase of N-palmitoyl ethanolamine level at 50 mg/kg, po after 1 hr relative to control; type: functional
In short: (§3)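 Male C57Bl/6J mice (<6 months, 20–28 g) given compound orally as a PEG300 solution at 10, 25 or 50 mg/kg, with 3 mice per group in the 50 mg/kg p.o. comparison; brains collected 1 h post-dose. Lipids extracted in CHCl3:MeOH:Tris pH 8.0 with deuterated internal standards, then measured by C18 LC-ESI-MS/MS relative to vehicle-treated mice.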

[7] = test system: Mus musculus; experiment: Inhibition of FAAH in C57Bl/6J mouse brain assessed as increase of anandamide level at 25 to 50 mg/kg, po after 1 hr relative to control; type: functional; settings: dose mg/kg 25-50; in short: as §3
[8] = biological target: T1, Fatty-acid amide hydrolase 1 (Homo sapiens) (UniProt O00519); experiment: Reversible inhibition of full-length human FAAH expressed in COS-7 cells by Lineweaver-Burk analysis; type: cell-based
T1 sequence (whole entry): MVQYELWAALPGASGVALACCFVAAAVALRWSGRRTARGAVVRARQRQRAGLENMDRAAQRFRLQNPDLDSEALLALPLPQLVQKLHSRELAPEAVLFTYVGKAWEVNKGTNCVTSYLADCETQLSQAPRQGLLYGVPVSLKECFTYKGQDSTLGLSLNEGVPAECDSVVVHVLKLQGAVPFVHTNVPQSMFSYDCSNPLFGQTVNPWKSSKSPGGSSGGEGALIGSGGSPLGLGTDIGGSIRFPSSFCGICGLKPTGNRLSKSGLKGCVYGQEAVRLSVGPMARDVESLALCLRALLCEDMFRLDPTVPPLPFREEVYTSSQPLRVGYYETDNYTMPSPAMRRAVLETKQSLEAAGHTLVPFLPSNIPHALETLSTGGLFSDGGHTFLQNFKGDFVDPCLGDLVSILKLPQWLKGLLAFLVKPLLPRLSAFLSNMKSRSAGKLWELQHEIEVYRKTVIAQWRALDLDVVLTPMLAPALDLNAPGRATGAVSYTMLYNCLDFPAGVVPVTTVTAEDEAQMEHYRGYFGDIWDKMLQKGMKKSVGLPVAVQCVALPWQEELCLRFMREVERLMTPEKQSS
In short: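 Solubilized membrane lysate of COS-7 cells transiently transfected with full-length human FAAH cDNA. Aliquots quenched in 0.1 N HCl at three times; oleamide/oleic acid extracted into EtOAc and separated by TLC. Initial rates (≤10–20% conversion) analysed by Lineweaver–Burk plot.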

[9] = test system: Mus musculus; experiment: Inhibition of FAAH in C57Bl/6J mouse brain assessed as increase of anandamide level at 10 to 50 mg/kg, po after 1.5 to 3 hrs; type: functional, organism-based
[10] = test system: Mus musculus; experiment: Inhibition of FAAH in C57Bl/6J mouse brain assessed as increase of 2-arachidonoylglycerol level at 50 mg/kg, po after 1 hr relative to control; type: functional; in short: as §3
[11] = test system: Mus musculus; experiment: Analgesic activity in C57BL/6 mouse chronic constriction injury model assessed as reversal of paws ipsilateral to CCI surgery at 50 mg/kg, po measured up to 9 hrs; type: functional, organism-based; parameters: dose 50 mg/kg; in short: as §2
[12] = test system: Mus musculus; experiment: Inhibition of FAAH in C57Bl/6J mouse brain assessed as increase of 2-arachidonoylglycerol level at 30 mg/kg, ip after 1 hr relative to control; type: functional; settings: route intraperitoneal
In short: (§4)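 Male C57Bl/6J mice (<6 months, 20–28 g) dosed i.p. at 30 mg/kg in 18:1:1 saline:ethanol:emulphor emulsion; brains taken 1 h later. One mouse in the initial screen, 3 per group in the follow-up. Brain homogenized in CHCl3:MeOH:Tris pH 8.0 with deuterated lipid standards; organic extract quantified by reverse-phase C18 LC-ESI-MS/MS against vehicle controls.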

[13] = test system: Mus musculus; experiment: Inhibition of FAAH in C57Bl/6J mouse brain assessed as increase of anandamide level at 10 mg/kg, po; type: functional; parameters: scale not given: the % may be the effect or the level left; in short: as §3
[14] = test system: Mus musculus; experiment: Inhibition of FAAH in C57Bl/6J mouse liver assessed as increase of N-palmitoyl ethanolamine level at 30 mg/kg, ip after 1 hr relative to control; type: functional; settings: route intraperitoneal
[15] = test system: Mus musculus; experiment: Analgesic activity in C57BL/6 mouse chronic constriction injury model assessed as reversal of acetone-induced cold allodynia at 50 mg/kg, po measured up to 9 hrs; type: functional, organism-based; parameters: dose 50 mg/kg; in short: as §2
[16] = test system: Mus musculus; experiment: Inhibition of FAAH in po dosed C57Bl/6J mouse brain assessed as increase of anandamide level after 1 hr relative to control; type: functional, organism-based; in short: as §1
[17] = test system: Mus musculus; experiment: Inhibition of FAAH in C57Bl/6J mouse brain assessed as increase of N-palmitoyl ethanolamine level at 10 to 50 mg/kg, po after 1 hr relative to control; type: functional; settings: dose mg/kg 10-50; in short: as §3
[18] = test system: Mus musculus; experiment: Inhibition of FAAH in po dosed C57Bl/6J mouse brain assessed as increase of 2-arachidonoylglycerol level after 1 hr relative to control; type: functional, organism-based; in short: as §1
[19] = test system: Mus musculus; experiment: Inhibition of FAAH in C57Bl/6J mouse brain assessed as increase of anandamide level at 50 mg/kg, po; type: functional, organism-based; parameters: dose 50 mg/kg; settings: TDE = time-dependent effect; in short: as §1
[20] = test system: Mus musculus; experiment: Toxicity in C57BL/6 mouse assessed as hypothermia at 50 mg/kg, po; type: organism-based; parameters: dose 50 mg/kg, route oral; settings: in vivo
[21] = test system: Mus musculus; experiment: Inhibition of FAAH in C57Bl/6J mouse brain assessed as increase of anandamide level at 30 mg/kg, ip after 1 hr relative to control; type: functional; settings: route intraperitoneal; in short: as §4

With `O=C(c1ncc(-c2ccccn2)o1)[C@H]1CCc2cc(Oc3ccccc3)ccc2C1` the Activity [1] was “Active”, the Activity [2] was “Active” and the “fold change (FC)” value [3] was 6. For the same compound, the Activity [4] was “Dose-dependent effect”, the Activity [5] was “Non-toxic” and the fold change (FC) [6] was 7.7. For the same compound, the “fold change (FC)” value [7] was 12, the inhibition [8] was “Active” and the Activity [9] was “Active”. For the same compound, the “fold change (FC)” value [10] was 1.4, the Activity [11] was “Active” and the “fold change (FC)” value [12] was 0.9. The Activity [13] was greater than 90%, the “fold change (FC)” value [14] was 3.6 and the Activity [15] was “Active”. For the same compound, the Activity [16] was “Dose-dependent effect”, the “fold change (FC)” value [17] was 5.5 and the Activity [18] was “Dose-dependent effect”. The Activity [19] was “tde”, the Activity [20] was “Non-toxic” and the “fold change (FC)” value [21] was 5.1.
